In paper PMC2943495 (Chemistry & biology, 2010):

Legend:
FRB-FKBP [1] = settings: ref Bierer et al., 1990, cited from earlier work
FRB-FKBP [2] = target: FRB-FKBP (Homo sapiens, UniProt P42345+P62942); test: Real-time reversibility of CBG-N + CBG-C PCA; type: cell-based
[3] = ref Inoue et al., 2005; cited from earlier work
PCA luciferase = test: Control: effect on PCA luciferase enzyme activity; settings: data not shown
IκBα/β-TrCP = test: Two-color PCA switch, red: IκBα/β-TrCP interaction; type: cell-based; settings: HEK293T, TNFα 20 ng/ml
β-cat/β-TrCP = test: Two-color PCA switch, green: β-cat/β-TrCP interaction; type: cell-based; settings: HEK293T
NFκB = test: NFκB-dependent transcriptional reporter; type: cell-based; settings: HEK293T, 2 hours
Outline: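 HEK293T cells in 24-well plates were transfected with an NFκB-driven FLuc reporter (200 ng/well). At 48 h the medium was changed to DMEM imaging medium. After 15 min equilibration a pre-treatment image was taken. Cells then received TNFα (20 ng/ml final) and/or a GSK3β inhibitor (50 μM final) or DMSO vehicle, and were re-imaged after 2 h in a humidified 5% CO2 incubator. Photon flux is reported as mean fold-initial ± S.E.M.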

EGFR = test: EGFR-CBG PCA conformation sensing in CHO TetOn cells; type: cell-based
Outline: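 CHO TetOn cells in 96-well plates were transfected for 24 h with EGFR-CBG PCA fusion pairs, then serum-starved for 3 h. They were pre-incubated for 20 min untreated, with DMSO vehicle, or with test compound (10 μM). Baseline was imaged every 15 s for 10 min, then 25 nM EGF was added and imaging continued for 20 min. Untreated-well signal was subtracted. Mean of 8 replicate wells.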

ΔFRB (S2035I)-FKBP = ΔFRB (S2035I)-FKBP (Homo sapiens, UniProt P42345+P62942, S2035I); test: Luciferase PCA with mutant S2035I FRB; type: cell-based; settings: HEK293T, 100 nM rapamycin for 6 hrs, Δ-N fusions
ΔFRB (S2035I)-FKBP, sequence (P42345 2024-2113 S2035I): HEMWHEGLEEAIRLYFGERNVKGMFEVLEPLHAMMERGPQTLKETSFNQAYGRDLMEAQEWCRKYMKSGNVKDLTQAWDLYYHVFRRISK
ΔFRB (S2035I)-FKBP, sequence (P62942 whole entry, the tested form may be a part): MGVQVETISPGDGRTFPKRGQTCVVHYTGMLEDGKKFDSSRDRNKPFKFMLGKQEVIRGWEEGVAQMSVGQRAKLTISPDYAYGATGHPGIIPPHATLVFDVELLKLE

IκBα = test: IκBα-FLuc fusion reporter processing in HepG2 cells; type: cell-based; settings: HepG2, TNFα 20 ng/mL
Outline: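 HepG2 cells were transiently transfected with a κB5-driven IκBα-FLuc fusion reporter (wild type or Ser32/Ser36 Ala mutants). After 48 h the medium was replaced with fresh medium containing D-luciferin, and cells were stimulated with TNFα (20 ng/mL) or vehicle. Real-time bioluminescence imaging was run under 5% CO2. Photon flux is reported as fold-initial, fold-untreated, mean ± S.E.M.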

FRB-FKBP (Homo sapiens, UniProt P42345+P62942), sequence (P42345 2024-2113 limits assumed): as the sequence (P42345 2024-2113 S2035I) above, with I12S counted along it
FRB-FKBP (Homo sapiens, UniProt P42345+P62942), sequence (P62942 whole entry): as the sequence (P62942 whole entry, the tested form may be a part) above

Molecule: C=CC[C@@H]1/C=C(\C)C[C@H](C)C[C@H](OC)[C@H]2O[C@@](O)(C(=O)C(=O)N3CCCC[C@H]3C(=O)O[C@H](/C(C)=C/[C@@H]3CC[C@@H](O)[C@H](OC)C3)[C@H](C)[C@@H](O)CC1=O)[C@H](C)C[C@@H]2OC [FK506]
- Ki (FRB-FKBP [1]; read-out: previously reported literature Ki): 0.4 nM
- change of bioluminescence after rapamycin pre-treatment (FRB-FKBP [2]; HEK293T, CBG-N + CBG-C, rapamycin 10 nM, FK506 10 μM added at […]): brisk loss of bioluminescence
- membrane permeability [3]: somewhat low

Molecule: Cn1cc(C2=C(c3ccc(Cl)cc3Cl)C(=O)NC2=O)c2ccccc21 [SB-216763]
- effect on PCA luciferase enzyme activity per se (PCA luciferase): no effect
- basal and TNFα-induced IκBα/β-TrCP interactions (red photon flux) (IκBα/β-TrCP; SB-216763 50 μM): inhibited
- basal β-cat/β-TrCP interactions (green photon flux) (β-cat/β-TrCP; SB-216763 50 μM): attenuated
- TNFα-stimulated NFκB-dependent transcription (FLuc reporter) (NFκB; TNFα 20 ng/ml combined with SB216763 50 μM): dramatically attenuated

Molecule: N#CC(=C(/N)Sc1ccccc1N)/C(C#N)=C(/N)Sc1ccccc1N [U0126]
- recovery of luciferase PCA activity after EGF (EGFR; 10 μM U0126, 25 nM EGF): blunted recovery of luciferase PCA activity

Molecule: C[C@@H]1C[C@@H]([C@H](O)CC2CC(=O)NC(=O)C2)C(=O)[C@@H](C)C1 [cycloheximide]
- luciferase activity after rapamycin induction (FRB-FKBP [2]; cycloheximide 100 μM added to rapamycin-induced cells): remained stable for up to 8 hours

Molecule: CO[C@H]1C[C@@H]2CC[C@@H](C)[C@@](O)(O2)C(=O)C(=O)N2CCCC[C@H]2C(=O)O[C@H]([C@H](C)C[C@@H]2CC[C@@H](O)[C@H](OC)C2)CC(=O)[C@H](C)/C=C(\C)[C@@H](O)[C@@H](OC)C(=O)[C@H](C)C[C@H](C)/C=C/C=C/C=C/1C [rapamycin]
- induction of PCA signal (ΔFRB (S2035I)-FKBP): no detectable induction
- Kd (FRB-FKBP [1]; read-out: previously reported Kd): 0.2 nM
- membrane permeability [3]: somewhat low

Molecule: EGF: recombinant mouse EGF ligand inducing EGFR activation (NSYPGCPSSYDGYCLNGGVCMHIESLDSYTCNCVIGYSGDRCQTRDLRWWELR; UniProt P01132 977-1029, looked up)
- luciferase PCA signal response (EGFR; 25 nM recombinant mouse EGF): rapid biphasic signal response

Molecule: TNFα
- IκBα-FLuc reporter signal (wild type) (IκBα): loss of signal
- IκBα/β-TrCP interactions (red photon flux) (IκBα/β-TrCP): increase in red photon flux
- β-cat/β-TrCP basal green photon flux (β-cat/β-TrCP; TNFα 20 ng/ml): no substantial change
- NFκB-dependent transcription (FLuc reporter) (NFκB; TNFα 20 ng/ml alone): robust transcriptional stimulation
